Measurements reported in ChEMBL document CHEMBL4371031, “In Vitro Antiviral Activity of New Oxazoline Derivatives as Potent Poliovirus Inhibitors” (J Med Chem, 2019).

Key:
Poliovirus 1 [1] = test: Antiviral activity against Poliovirus Sabin 1 infected in human HeLa cells assessed as reduction in virus-induced cytopathic effect after 72 hrs by crystal violet staining-based assay; type: functional, organism-based; conditions: Enterovirus C
Outline: (§1)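 HeLa cells grown in MEM-10% FBS, seeded at 2x10^5 cells/mL in MEM-2% FBS and preincubated 24 h at 37°C, 5% CO2. Compound and virus were cross-titrated […] compound in 0.5 log10 steps (7-point curves), with duplicate wells and three replicate tests per virus. After 72 h at 37°C, cells were crystal violet stained and read at 590 nm. EC50 came from a four-parameter fit; if all virus dilutions gave >80% monolayer destruction, the value was […].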

Poliovirus 2 [2] = test: Antiviral activity against Poliovirus Sabin 2 infected in human HeLa cells assessed as reduction in virus-induced cytopathic effect after 72 hrs by crystal violet staining-based assay; type: functional, organism-based; conditions: Enterovirus C; outline: as §1
Poliovirus 1 [3] = test: Antiviral activity against Human poliovirus 1 10690 infected in human HeLa cells assessed as reduction in virus-induced cytopathic effect after 72 hrs by crystal violet staining-based assay; type: functional, organism-based; conditions: Enterovirus C, 10690, HeLa; outline: as §1
Poliovirus 1 [4] = test: Antiviral activity against Human poliovirus 1 10691 infected in human HeLa cells assessed as reduction in virus-induced cytopathic effect after 72 hrs by crystal violet staining-based assay; type: functional, organism-based; conditions: Enterovirus C, 10691, HeLa; outline: as §1
Poliovirus 1 [5] = test: Antiviral activity against Human poliovirus 1 10693 infected in human HeLa cells assessed as reduction in virus-induced cytopathic effect after 72 hrs by crystal violet staining-based assay; type: functional, organism-based; conditions: Enterovirus C, 10693, HeLa; outline: as §1
Poliovirus 1 [6] = test: Antiviral activity against Human poliovirus 1 10694 infected in human HeLa cells assessed as reduction in virus-induced cytopathic effect after 72 hrs by crystal violet staining-based assay; type: functional, organism-based; conditions: Enterovirus C, 10694, HeLa; outline: as §1
Poliovirus 1 [7] = test: Antiviral activity against Human poliovirus 1 10223 infected in human HeLa cells assessed as reduction in virus-induced cytopathic effect after 72 hrs by crystal violet staining-based assay; type: functional, organism-based; conditions: Enterovirus C, 10223, HeLa; outline: as §1
Poliovirus 1 [8] = test: Antiviral activity against Human poliovirus 1 10225 infected in human HeLa cells assessed as reduction in virus-induced cytopathic effect after 72 hrs by crystal violet staining-based assay; type: functional, organism-based; conditions: Enterovirus C, 10225, HeLa; outline: as §1
Poliovirus 1 [9] = test: Antiviral activity against Human poliovirus 1 10235 infected in human HeLa cells assessed as reduction in virus-induced cytopathic effect after 72 hrs by crystal violet staining-based assay; type: functional, organism-based; conditions: Enterovirus C, 10235, HeLa; outline: as §1
Poliovirus 1 [10] = test: Antiviral activity against Human poliovirus 1 10238 infected in human HeLa cells assessed as reduction in virus-induced cytopathic effect after 72 hrs by crystal violet staining-based assay; type: functional, organism-based; conditions: Enterovirus C, 10238, HeLa; outline: as §1
Poliovirus 1 [11] = test: Antiviral activity against Human poliovirus 1 10240 infected in human HeLa cells assessed as reduction in virus-induced cytopathic effect after 72 hrs by crystal violet staining-based assay; type: functional, organism-based; conditions: Enterovirus C, 10240, HeLa; outline: as §1
Poliovirus 1 [12] = test: Antiviral activity against Human poliovirus 1 10242 infected in human HeLa cells assessed as reduction in virus-induced cytopathic effect after 72 hrs by crystal violet staining-based assay; type: functional, organism-based; conditions: Enterovirus C, 10242, HeLa; outline: as §1
Poliovirus 2 [13] = test: Antiviral activity against Human poliovirus 2 10219 infected in human HeLa cells assessed as reduction in virus-induced cytopathic effect after 72 hrs by crystal violet staining-based assay; type: functional, organism-based; conditions: Enterovirus C, 10219, HeLa; outline: as §1
Poliovirus 2 [14] = test: Antiviral activity against Human poliovirus 2 10220 infected in human HeLa cells assessed as reduction in virus-induced cytopathic effect after 72 hrs by crystal violet staining-based assay; type: functional, organism-based; conditions: Enterovirus C, 10220, HeLa; outline: as §1
Poliovirus 2 [15] = test: Antiviral activity against Human poliovirus 2 10226 infected in human HeLa cells assessed as reduction in virus-induced cytopathic effect after 72 hrs by crystal violet staining-based assay; type: functional, organism-based; conditions: Enterovirus C, 10226, HeLa; outline: as §1
Poliovirus 2 [16] = test: Antiviral activity against Human poliovirus 2 10227 infected in human HeLa cells assessed as reduction in virus-induced cytopathic effect after 72 hrs by crystal violet staining-based assay; type: functional, organism-based; conditions: Enterovirus C, 10227, HeLa; outline: as §1
Poliovirus 2 [17] = test: Antiviral activity against Human poliovirus 2 10229 infected in human HeLa cells assessed as reduction in virus-induced cytopathic effect after 72 hrs by crystal violet staining-based assay; type: functional, organism-based; conditions: Enterovirus C, 10229, HeLa; outline: as §1
Poliovirus 2 [18] = test: Antiviral activity against Human poliovirus 2 10231 infected in human HeLa cells assessed as reduction in virus-induced cytopathic effect after 72 hrs by crystal violet staining-based assay; type: functional, organism-based; conditions: Enterovirus C, 10231, HeLa; outline: as §1
Poliovirus 2 [19] = test: Antiviral activity against Human poliovirus 2 10232 infected in human HeLa cells assessed as reduction in virus-induced cytopathic effect after 72 hrs by crystal violet staining-based assay; type: functional, organism-based; conditions: Enterovirus C, 10232, HeLa; outline: as §1
Poliovirus 2 [20] = test: Antiviral activity against Human poliovirus 2 10243 infected in human HeLa cells assessed as reduction in virus-induced cytopathic effect after 72 hrs by crystal violet staining-based assay; type: functional, organism-based; conditions: Enterovirus C, 10243, HeLa; outline: as §1
Poliovirus 3 [21] = test: Antiviral activity against Human poliovirus 3 10804 infected in human HeLa cells assessed as reduction in virus-induced cytopathic effect after 72 hrs by crystal violet staining-based assay; type: functional, organism-based; conditions: Enterovirus C, 10804, HeLa; outline: as §1
Poliovirus 1 [22] = test: Antiviral activity against Human poliovirus 1 Brunhilde infected in human HeLa cells assessed as reduction in virus-induced cytopathic effect after 72 hrs by crystal violet staining-based assay; type: functional, organism-based; conditions: Enterovirus C; outline: as §1
Poliovirus 1 [23] = test: Antiviral activity against Human poliovirus 1 Mahoney infected in human HeLa cells assessed as reduction in virus-induced cytopathic effect after 72 hrs by crystal violet staining-based assay; type: functional, organism-based; conditions: Enterovirus C; outline: as §1
Poliovirus 2 [24] = test: Antiviral activity against Human poliovirus 2 Lansing infected in human HeLa cells assessed as reduction in virus-induced cytopathic effect after 72 hrs by crystal violet staining-based assay; type: functional, organism-based; conditions: Enterovirus C; outline: as §1
Poliovirus 2 [25] = test: Antiviral activity against Human poliovirus 2 P712 infected in human HeLa cells assessed as reduction in virus-induced cytopathic effect after 72 hrs by crystal violet staining-based assay; type: functional, organism-based; conditions: Enterovirus C; outline: as §1
Poliovirus 3 [26] = test: Antiviral activity against Human poliovirus 3 Saukett infected in human HeLa cells assessed as reduction in virus-induced cytopathic effect after 72 hrs by crystal violet staining-based assay; type: functional, organism-based; conditions: Enterovirus C; outline: as §1
Poliovirus 3 [27] = test: Antiviral activity against Human poliovirus 3 Sabin 3 infected in human HeLa cells assessed as reduction in virus-induced cytopathic effect after 72 hrs by crystal violet staining-based assay; type: functional, organism-based; conditions: Enterovirus C, Sabin 3, HeLa; outline: as §1
[28] = Cytotoxicity against human HeLa cells after 72 hrs by ATP-bioluminescence cell viability assay; type: cell-based
Outline: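 Luminescent ATP cell-viability read-out on HeLa cells with compound only, run under conditions similar to the cytopathic-effect assay (72 h, 37°C). Signal was compared with cell-only wells. CC50 was derived from the titration curves.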

[29] = Therapeutic ratio of CC50 for human HeLa cells to EC50 for Poliovirus Sabin 2 infected in human HeLa cells; type: toxicity, cell-based; conditions: read-out: Ratio CC50/EC50

SMILES: Cc1ccc(C(=O)CCCCOc2ccc(C3=NCCO3)cc2)s1
- EC50 (Poliovirus 1 [1]): 90800 nM
- EC50 (Poliovirus 2 [2]): 187 nM
- EC50 (Poliovirus 1 [3]): 48700 nM
- EC50 (Poliovirus 1 [4]): 67500 nM
- EC50 (Poliovirus 1 [5]): 24200 nM
- EC50 (Poliovirus 1 [6]): 7220 nM
- EC50 (Poliovirus 1 [7]): 70 nM
- EC50 (Poliovirus 1 [8]): 35700 nM
- EC50 (Poliovirus 1 [9]): 4610 nM
- EC50 (Poliovirus 1 [10]): 2100 nM
- EC50 (Poliovirus 1 [11]): 3620 nM
- EC50 (Poliovirus 1 [12]): 37900 nM
- EC50 (Poliovirus 2 [13]): 30 nM
- EC50 (Poliovirus 2 [14]): 40 nM
- EC50 (Poliovirus 2 [15]): > 100000 nM
- EC50 (Poliovirus 2 [16]): 30 nM
- EC50 (Poliovirus 2 [17]): 550 nM
- EC50 (Poliovirus 2 [18]): 50 nM
- EC50 (Poliovirus 2 [19]): 540 nM
- EC50 (Poliovirus 2 [20]): 40 nM
- EC50 (Poliovirus 3 [21]): > 100000 nM
- EC50 (Poliovirus 1 [22]): 990 nM
- EC50 (Poliovirus 1 [23]): > 100000 nM
- EC50 (Poliovirus 2 [24]): 590 nM
- EC50 (Poliovirus 2 [25]): > 100000 nM
- EC50 (Poliovirus 3 [26]): 350 nM
- EC50 (Poliovirus 3 [27]): 320 nM
- CC50 at 72 h [28]: > 50000 nM
- selectivity ratio [29]: > 1670

SMILES: Cc1ccc(C(=O)CCC/C=C/c2ccc(C3=NCCO3)cc2)s1
- EC50 (Poliovirus 1 [1]): 338 nM
- EC50 (Poliovirus 2 [2]): 27 nM
- EC50 (Poliovirus 1 [3]): 1260 nM
- EC50 (Poliovirus 1 [4]): 980 nM
- EC50 (Poliovirus 1 [5]): 980 nM
- EC50 (Poliovirus 1 [6]): 2300 nM
- EC50 (Poliovirus 1 [7]): 20 nM
- EC50 (Poliovirus 1 [8]): 810 nM
- EC50 (Poliovirus 1 [9]): 400 nM
- EC50 (Poliovirus 1 [10]): 190 nM
- EC50 (Poliovirus 1 [11]): 270 nM
- EC50 (Poliovirus 1 [12]): 20 nM
- EC50 (Poliovirus 2 [13]): 30 nM
- EC50 (Poliovirus 2 [14]): 20 nM
- EC50 (Poliovirus 2 [15]): 20 nM
- EC50 (Poliovirus 2 [16]): 40 nM
- EC50 (Poliovirus 2 [17]): 510 nM
- EC50 (Poliovirus 2 [18]): 30 nM
- EC50 (Poliovirus 2 [19]): 23 nM
- EC50 (Poliovirus 2 [20]): 30 nM
- EC50 (Poliovirus 3 [21]): 20 nM
- EC50 (Poliovirus 1 [22]): 70 nM
- EC50 (Poliovirus 1 [23]): 70 nM
- EC50 (Poliovirus 2 [24]): 60 nM
- EC50 (Poliovirus 2 [25]): 240 nM
- EC50 (Poliovirus 3 [26]): 40 nM
- EC50 (Poliovirus 3 [27]): 50 nM
- CC50 at 72 h [28]: > 50000 nM
- selectivity ratio [29]: > 1850

SMILES: Cc1ccc(C(=O)CCCCSc2ccc(C3=NCCO3)cc2)s1
- EC50 (Poliovirus 1 [1]): 118 nM
- EC50 (Poliovirus 2 [2]): 137 nM
- EC50 (Poliovirus 1 [3]): 2000 nM
- EC50 (Poliovirus 1 [4]): 560 nM
- EC50 (Poliovirus 1 [5]): > 10000 nM
- EC50 (Poliovirus 1 [6]): 6230 nM
- EC50 (Poliovirus 1 [7]): 3730 nM
- EC50 (Poliovirus 1 [8]): > 10000 nM
- EC50 (Poliovirus 1 [9]): 8470 nM
- EC50 (Poliovirus 1 [10]): 7470 nM
- EC50 (Poliovirus 1 [11]): 8470 nM
- EC50 (Poliovirus 1 [12]): 8200 nM
- EC50 (Poliovirus 2 [13]): 1200 nM
- EC50 (Poliovirus 2 [14]): 1000 nM
- EC50 (Poliovirus 2 [15]): 130 nM
- EC50 (Poliovirus 2 [16]): 4330 nM
- EC50 (Poliovirus 2 [17]): 2770 nM
- EC50 (Poliovirus 2 [18]): 5330 nM
- EC50 (Poliovirus 2 [19]): 6330 nM
- EC50 (Poliovirus 2 [20]): 1770 nM
- EC50 (Poliovirus 3 [21]): 440 nM
- EC50 (Poliovirus 1 [22]): 470 nM
- EC50 (Poliovirus 1 [23]): > 10000 nM
- EC50 (Poliovirus 2 [24]): 2270 nM
- EC50 (Poliovirus 2 [25]): 2930 nM
- EC50 (Poliovirus 3 [26]): 1670 nM
- EC50 (Poliovirus 3 [27]): 330 nM
- CC50 at 72 h [28]: 20000 nM
- selectivity ratio [29]: 146
